Source: PubChem BioAssay
Most compounds without a hit are left out; they make up all but 1.9% or so of the library.
ARFGAP1 inhibitor: rat ARFGAP1 inhibition; Q62848; inhibition, % at 16.5 µM; 360,000 compounds, 0.26% hits; Arfgap1-stimulated ARF1 GTP hydrolysis, GDP FP detection;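 active = inhibition above a per-plate limit, mean inhibition of low control wells plus 3 SD, cut at about 25% in these data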;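 also: 0% = DMSO wells with enzyme and 100% = wells lacking Arfgap1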
Target sequence (Q62848 1-136 limits assumed): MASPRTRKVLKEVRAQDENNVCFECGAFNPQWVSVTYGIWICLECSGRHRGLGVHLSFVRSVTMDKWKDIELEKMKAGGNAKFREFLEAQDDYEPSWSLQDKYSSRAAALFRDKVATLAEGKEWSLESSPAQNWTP
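Assay system: purified rat His6-Arfgap1 residues 1-136 (GAP domain); Reagent: human Δ17 ARF1 bound to GTP; Dosing: 16.5 µM single point, 1.26% DMSO; Times: GTP hydrolysis reaction 2 h at 25 °C; Signal: FP, GDP Alexa 633 tracer displaced from anti-GDP antibody, 620/688 nm; Measure: % inhibition from polarization.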
Efflux pump mplx: blocks antifungal efflux pumps in multiplex yeast assay; 330,000 compounds, 0.44% hits; S. cerevisiae Candida pump triplex, Nile Red efflux; inhibition, % at 10 µM;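 active = plate passing quality check with inhibition over a set limit, or well fluorescence over plate mean plus 4 SD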;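 also: Nile Red retained in pooled yeast measured as flow cytometry median fluorescence; 0% = buffer negative control and 100% = Enniatin B positive control; higher means more Nile Red kept so more efflux inhibition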
ASAP1 GAP inh: ASAP1 ArfGAP inhibition. 360,000 compounds, 0.19% hits. inhibition, % at 16.5 µM. ASAP1-stimulated ARF1 GTP hydrolysis, GDP FP detection; in the data active = inhibition above about 25%;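 also: 0% = vehicle with enzyme and substrate and 100% = no enzyme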
FGF22 binding: shifts melting point of recombinant human FGF22; recombinant FGF22 thermal shift, SYPRO orange fluorescence; percent of sucrose octasulfate shift, DMSO zero; AID 651658; Q9HCT0; activity (Tm shift, normalised), % at 9.99 µM; 340,000 compounds, 1.5% hits;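 active = mean Tm shift, scaled 0 neutral to 100 positive control, at about 1.3% or above, every replicate too, limit read from the data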
Target sequence (Q9HCT0 whole entry, looked up): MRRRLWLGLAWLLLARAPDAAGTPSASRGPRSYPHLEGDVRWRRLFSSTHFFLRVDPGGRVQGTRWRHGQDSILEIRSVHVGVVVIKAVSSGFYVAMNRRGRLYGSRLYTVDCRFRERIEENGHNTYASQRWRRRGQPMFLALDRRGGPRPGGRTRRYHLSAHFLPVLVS
Rtt109 Vps75: C. albicans Rtt109 histone acetyltransferase inhibition | purified Rtt109/Vps75, ThioGlo CoA-SH fluorescence, 4 h | inhibition, % at 34.9 µM | 330,000 compounds, 0.16% hits | AID 540336;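 active = inhibition of at least 50% in every replicate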
Starred values were filed as active, the others as inactive; nt = no result shown.

SMILES | ARFGAP1 inhibitor | Efflux pump mplx | ASAP1 GAP inh | FGF22 binding | Rtt109 Vps75
Cc1ccc(NC(=O)C2CCN(S(=O)(=O)c3cccs3)CC2)c(O)c1 | 4.3 | -0.1 | 5.5 | -0.4 | 0.8
CCCCC#Cc1ccccc1COC[B-](F)(F)F | 0.9 | nt | 5.5 | 1.4* | nt
COc1ccc(NS(=O)(=O)c2cn(C)cn2)cc1 | 4.0 | 0.0 | 7.9 | -0.1 | 5.2
NC(=O)c1ccc(=O)n(C2OC(CO)C(O)C2O)c1 (configuration not stated) | 9.0 | nt | 4.1 | 44.1* | -4.5
Cc1ccc(S(=O)(=O)N2[C@@H](c3ccc(F)cc3)C(C(=O)O)=CC[C@H]2c2ccc(Cl)cc2)cc1 | 0.6 | 0.1 | 8.5 | 1.6* | -5.8
CCNC(=O)n1cc(-n2cncn2)c(-c2ccccc2)n1 | -16.1 | 0.1 | 7.1 | 43.4* | 5.3
CC1(C)COC2(OC1)C(=O)N(CN1CCOCC1)c1ccccc12 | 2.3 | 0.0 | 7.0 | 42.9* | -3.7
CCOC(=O)C1CCCN(C(=O)/C=C/c2ccc(Cl)cc2)C1 (configuration not stated) | -3.3 | 0.6 | -2.8 | -0.2 | -0.9
Cc1ccc(/C=C/C(=O)Nc2cccc3cccnc23)o1 | 10.5 | 0.2 | 11.7 | nt | -7.5
Cc1ccc(NC(=O)c2sc3ncn(CC(=O)N4CCN(c5ccccn5)CC4)c(=O)c3c2C)cc1Cl | -2.9 | 0.3 | 11.9 | 0.0 | -2.3
O=C(NC1=NCCS1)c1ccc(Cl)c(S(=O)(=O)N2CCOCC2)c1 | -1.1 | 0.2 | 3.0 | 43.1* | -2.0
Cn1nnnc1SCC(=O)NNC(=O)c1ccc(Cl)cc1 | -3.3 | -0.1 | 6.4 | 44.0* | -5.4
O=C(CCCCC(=O)OC1CCCCC1)OC1CCCCC1 | 2.3 | nt | 2.7 | 43.2* | 4.5
C[C@H](CO)N1C[C@H](C)[C@H](CN(C)C(=O)Nc2cccc3ccccc23)Oc2ccc(NC(=O)Cc3ccccc3)cc2CC1=O | nt | nt | nt | -0.6 | nt
CC(C)(C)N1CC(c2nc3ccccc3n2Cc2ccccc2)CC1=O (configuration not stated) | 0.9 | 0.2 | 2.4 | 0.4 | -8.0
CO/N=C/C(C(C)=O)C(=O)Nc1ccc(Cl)cc1Cl (configuration not stated) | -24.7 | 0.2 | -2.8 | 43.1* | 3.1
C[C@@H]1CN([C@H](C)CO)C(=O)c2cc(-c3ccccc3F)cnc2O[C@@H]1CN(C)C(=O)C1CCCCC1 | nt | nt | nt | 0.0 | nt
O=C(c1cc(=O)c2ccccc2o1)N1CCN(c2cccc(Cl)c2)CC1 | -14.1 | 0.1 | -11.8 | 43.3* | 12.0
Cc1ccc(NC(=O)CN2C(=O)S/C(=C\c3cc(C)n(-c4ccc(C(=O)O)cc4)c3C)C2=O)cc1 | 3.5 | -0.2 | 1.0 | 44.1* | 4.7
COC(=O)C1SCC2C(=O)N(Cc3ccccc3)CC(=O)N21 (configuration not stated) | 8.2 | -0.1 | -1.2 | 43.1* | -13.6
CCSc1nnc(-c2ccccc2NC(=O)CC)c(=O)[nH]1 | -9.7 | 0.1 | 3.2 | nt | -2.2
CCCC(=O)Nc1ccc2c(c1)C(=O)N(C)C[C@H](OC)[C@@H](C)CN(Cc1ccc(-c3ccccn3)cc1)[C@@H](C)CO2 | nt | nt | nt | 0.2 | nt
Cc1cc(OCC(=O)C(C)(C)C)c2c(C)c(C)c(=O)oc2c1 | -1.0 | 0.0 | -9.4 | nt | 11.5
C=CCc1cccc2cc(C(=O)O)c(=O)oc12 | 0.2 | -0.3 | 8.4 | nt | -3.7
O=C(N[C@@H]1CC[C@H](CCNS(=O)(=O)c2ccc(F)cc2)O[C@H]1CO)c1cccc(F)c1 | nt | nt | nt | -0.2 | nt
C[C@@H]1CN([C@H](C)CO)C(=O)c2c(c3ccccc3n2C)-c2ccccc2CO[C@@H]1CN(C)Cc1ccc(C(F)(F)F)cc1 | nt | nt | nt | 1.4* | nt
COc1ccc(N(C(=O)c2cnsn2)C(C(=O)NC2CCCCC2)c2ccncc2)cc1 (configuration not stated) | -8.3 | -0.1 | 2.3 | 43.0* | 3.6
C[C@@H]1CN([C@H](C)CO)C(=O)Cc2cc(NC(=O)C3CCCCC3)ccc2O[C@H]1CN(C)Cc1ccc(-c2ccccc2)cc1 | nt | nt | nt | 0.0 | nt
Cc1cccc(C)c1NC(=O)C1(N2C(=O)CC2c2ccccc2)CCCCC1 (configuration not stated) | 16.5 | 0.0 | 8.9 | 43.8* | nt
O=C(NCCSCc1ccccc1)c1ccccc1 | -16.4 | 0.2 | -3.3 | 0.2 | 5.0
